Measurements from ChEMBL document CHEMBL4229440, “Novel amino acid-substituted diphenylpyrimidine derivatives as potent BTK inhibitors against B cell lymphoma cell lines” (Bioorg Med Chem, 2018).
Activity calls are given as the source filed them. No cut-off for these calls is given here.

Assays:
[1] = molecular target: T1, Tyrosine-protein kinase BTK (Homo sapiens, UniProt Q06187); assay: Inhibition of full length recombinant human N-terminal His-tagged BTK expressed in baculovirus infected Sf9 cells using poly (4:1 Glu, Tyr) peptide as substrate after 60 mins by ADP-Glo assay
T1 sequence (Q06187 whole entry): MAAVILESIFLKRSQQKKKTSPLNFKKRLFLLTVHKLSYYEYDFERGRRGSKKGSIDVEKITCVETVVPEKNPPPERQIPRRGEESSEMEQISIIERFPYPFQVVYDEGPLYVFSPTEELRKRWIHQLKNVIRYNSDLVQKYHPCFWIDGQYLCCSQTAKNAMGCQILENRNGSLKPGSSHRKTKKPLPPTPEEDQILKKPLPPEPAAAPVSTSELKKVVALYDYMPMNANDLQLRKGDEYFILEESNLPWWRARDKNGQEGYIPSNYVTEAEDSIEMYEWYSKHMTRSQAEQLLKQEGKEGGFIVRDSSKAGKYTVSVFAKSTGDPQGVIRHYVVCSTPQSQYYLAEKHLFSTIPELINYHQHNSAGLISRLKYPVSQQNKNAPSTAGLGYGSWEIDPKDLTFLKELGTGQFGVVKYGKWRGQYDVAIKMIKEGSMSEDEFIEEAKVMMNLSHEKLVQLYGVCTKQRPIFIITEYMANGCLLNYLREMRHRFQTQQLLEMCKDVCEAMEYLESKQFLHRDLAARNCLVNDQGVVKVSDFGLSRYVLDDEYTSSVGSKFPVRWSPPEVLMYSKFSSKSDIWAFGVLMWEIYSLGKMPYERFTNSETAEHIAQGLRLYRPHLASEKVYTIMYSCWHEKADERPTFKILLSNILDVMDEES

[2] = system: Raji; assay: Antiproliferative activity against human Raji cells after 72 hrs by CCK8 assay; assay type: functional, cell-based
[3] = molecular target: T2, Tyrosine-protein kinase JAK3 (Homo sapiens, UniProt P52333); assay: Inhibition of recombinant human N-terminal GST-tagged JAK3 (781-end residues) expressed in baculovirus infected Sf9 cells using poly (4:1 Glu, Tyr) peptide as substrate after 60 mins by ADP-Glo assay
T2 sequence (P52333 whole entry): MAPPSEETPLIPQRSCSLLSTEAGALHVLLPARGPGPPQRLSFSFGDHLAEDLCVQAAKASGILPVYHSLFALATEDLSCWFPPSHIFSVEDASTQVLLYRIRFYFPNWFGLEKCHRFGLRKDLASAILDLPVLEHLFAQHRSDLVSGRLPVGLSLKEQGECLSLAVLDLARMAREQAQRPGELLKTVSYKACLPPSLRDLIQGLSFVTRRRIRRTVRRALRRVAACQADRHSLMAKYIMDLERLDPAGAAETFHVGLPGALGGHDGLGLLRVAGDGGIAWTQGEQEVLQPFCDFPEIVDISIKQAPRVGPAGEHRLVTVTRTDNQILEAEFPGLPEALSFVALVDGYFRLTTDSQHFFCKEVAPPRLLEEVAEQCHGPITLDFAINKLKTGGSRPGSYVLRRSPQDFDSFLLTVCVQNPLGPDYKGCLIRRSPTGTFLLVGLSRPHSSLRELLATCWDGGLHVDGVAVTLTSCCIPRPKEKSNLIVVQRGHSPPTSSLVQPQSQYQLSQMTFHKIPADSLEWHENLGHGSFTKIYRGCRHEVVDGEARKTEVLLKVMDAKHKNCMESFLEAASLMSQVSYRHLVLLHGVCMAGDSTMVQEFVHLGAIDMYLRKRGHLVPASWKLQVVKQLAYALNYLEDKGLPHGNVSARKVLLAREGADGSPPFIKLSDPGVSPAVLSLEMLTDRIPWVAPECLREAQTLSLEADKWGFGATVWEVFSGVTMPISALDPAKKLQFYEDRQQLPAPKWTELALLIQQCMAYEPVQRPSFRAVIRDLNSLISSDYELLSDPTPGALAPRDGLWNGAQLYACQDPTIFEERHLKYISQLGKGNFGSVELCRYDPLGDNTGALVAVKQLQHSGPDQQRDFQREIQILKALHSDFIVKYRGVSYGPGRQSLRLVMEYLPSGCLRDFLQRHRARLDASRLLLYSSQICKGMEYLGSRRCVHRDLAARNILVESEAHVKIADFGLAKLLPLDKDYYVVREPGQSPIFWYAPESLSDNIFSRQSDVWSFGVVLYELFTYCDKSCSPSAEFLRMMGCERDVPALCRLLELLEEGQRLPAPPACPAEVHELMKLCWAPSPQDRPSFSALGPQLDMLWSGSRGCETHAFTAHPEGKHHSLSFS
In short: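 ADP-Glo luminescent kinase assay with commercial JAK3 kinase enzyme system, in 1× kinase buffer, compounds at 0.1–1000 nM. The kinase reaction ran for 60 min at room temperature, followed by ADP-Glo reagent for 40 min to stop the reaction and deplete ATP, then detection reagent for 30 min. Luminescence was read and curves were fitted to give IC50.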

[4] = system: Ramos; assay: Antiproliferative activity against human Ramos cells after 72 hrs by CCK8 assay; assay type: functional, cell-based
[5] = molecular target: Epidermal growth factor receptor (Homo sapiens, UniProt P00533, T790M); assay: Inhibition of recombinant human N-terminal GST-tagged EGFR T790M mutant (695-end residues) expressed in baculovirus infected Sf9 cells using poly (4:1 Glu, Tyr) peptide as substrate after 60 mins by ADP-Glo assay
Sequence of Epidermal growth factor receptor (P00533 25-1210 T790M limits assumed): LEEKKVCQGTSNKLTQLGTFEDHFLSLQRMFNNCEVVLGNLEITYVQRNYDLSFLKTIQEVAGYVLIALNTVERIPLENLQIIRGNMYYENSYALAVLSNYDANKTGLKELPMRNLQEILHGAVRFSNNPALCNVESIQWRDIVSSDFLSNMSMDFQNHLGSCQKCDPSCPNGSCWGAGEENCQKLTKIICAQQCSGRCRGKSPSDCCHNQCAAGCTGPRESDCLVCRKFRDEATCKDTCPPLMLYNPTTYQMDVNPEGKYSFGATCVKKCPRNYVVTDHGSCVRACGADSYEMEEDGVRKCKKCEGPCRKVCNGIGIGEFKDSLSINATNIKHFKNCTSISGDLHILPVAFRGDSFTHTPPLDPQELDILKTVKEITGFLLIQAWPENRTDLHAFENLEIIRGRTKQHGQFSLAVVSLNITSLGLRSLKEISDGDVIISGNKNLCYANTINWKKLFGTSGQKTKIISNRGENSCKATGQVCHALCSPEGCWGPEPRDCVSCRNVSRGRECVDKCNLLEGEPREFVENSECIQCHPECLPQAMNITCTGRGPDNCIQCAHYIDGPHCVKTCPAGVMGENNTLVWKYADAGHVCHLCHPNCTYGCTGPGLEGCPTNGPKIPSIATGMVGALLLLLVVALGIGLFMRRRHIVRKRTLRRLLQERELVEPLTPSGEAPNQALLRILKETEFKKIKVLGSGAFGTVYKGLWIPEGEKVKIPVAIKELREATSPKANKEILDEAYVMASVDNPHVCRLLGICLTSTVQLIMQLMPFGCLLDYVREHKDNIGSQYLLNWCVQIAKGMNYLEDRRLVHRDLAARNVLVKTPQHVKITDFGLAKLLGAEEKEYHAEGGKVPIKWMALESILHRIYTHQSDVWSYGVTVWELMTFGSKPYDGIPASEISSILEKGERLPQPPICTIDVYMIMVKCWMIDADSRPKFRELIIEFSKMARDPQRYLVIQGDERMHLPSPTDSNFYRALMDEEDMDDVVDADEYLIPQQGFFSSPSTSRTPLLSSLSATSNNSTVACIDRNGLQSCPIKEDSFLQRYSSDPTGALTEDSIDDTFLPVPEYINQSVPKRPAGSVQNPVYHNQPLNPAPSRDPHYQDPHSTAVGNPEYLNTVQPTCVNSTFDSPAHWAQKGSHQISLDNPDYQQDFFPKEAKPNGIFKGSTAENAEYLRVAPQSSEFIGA
In short: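 ADP-Glo luminescent kinase assay in 1× kinase buffer with compounds at 0.1 to 1000 nM. The kinase reaction ran 60 min at room temperature, then ADP-Glo reagent stopped it and depleted ATP (40 min, RT). Detection reagent converted ADP to ATP for luciferase read-out (30 min, RT). IC50 came from curve fitting.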

[6] = system: NAMALVA; assay: Antiproliferative activity against human NAMALWA cells after 72 hrs by CCK8 assay; assay type: functional, cell-based
In short: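 Cells seeded 3,000/well in RPMI-1640 with 10% FBS at 37 °C, 5% CO2, for 4 h, then exposed to compound for 72 h. Concentrations 1.25 to 40 µM, each in five replicates. Cell number set to give an absorbance of 0.5–1.2 at 450 nm. CCK-8 read-out at 450 nm; IC50 fitted by curve fitting; values are the mean of at least three separate experiments.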

[7] = system: Raji; assay: Potency index, ratio of ibrutinib IC50 to compound IC50 for antiproliferative activity against human Raji cells; assay type: functional
[8] = system: NAMALVA; assay: Induction of apoptosis in human NAMALWA cells assessed as necrotic cells at 2 uM after 48 hrs by Annexin V-FITC/propidium iodide staining based flow cytometry (reference value: 4.05%); assay type: functional
[9] = system: NAMALVA; assay: Induction of apoptosis in human NAMALWA cells assessed as early apoptotic cells at 5 uM after 48 hrs by Annexin V-FITC/propidium iodide staining based flow cytometry (reference value: 0%); assay type: functional
[10] = system: NAMALVA; assay: Potency index, ratio of ibrutinib IC50 to compound IC50 for antiproliferative activity against human NAMALWA cells; assay type: functional
[11] = system: NAMALVA; assay: Induction of apoptosis in human NAMALWA cells assessed as late apoptotic cells at 1 uM after 48 hrs by Annexin V-FITC/propidium iodide staining based flow cytometry (reference value: 0%); assay type: functional
[12] = system: NAMALVA; assay: Induction of apoptosis in human NAMALWA cells assessed as late apoptotic cells at 2 uM after 48 hrs by Annexin V-FITC/propidium iodide staining based flow cytometry (reference value: 0%); assay type: functional
[13] = system: NAMALVA; assay: Induction of apoptosis in human NAMALWA cells assessed as late apoptotic cells at 5 uM after 48 hrs by Annexin V-FITC/propidium iodide staining based flow cytometry (reference value: 0%); assay type: functional
[14] = molecular target: T1, Tyrosine-protein kinase BTK; assay: Inhibition of BTK phosphorylation in human NAMALWA cells after 48 hrs by Western blot method; assay type: cell-based
In short: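 NAMALWA cells were treated at 1, 5 and 10 µM for 48 h and lysed; lysates were cleared at 14,000 g for 15 min at 4 °C. 50 µg protein was resolved on 8–12% SDS-PAGE and transferred to PVDF. The membrane was blocked in 5% skim milk for 2 h at room temperature, then probed overnight at 4 °C for BTK and p-BTK. Detection was by ECL.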

[15] = system: NAMALVA; assay: Induction of apoptosis in human NAMALWA cells assessed as early apoptotic cells at 1 uM after 48 hrs by Annexin V-FITC/propidium iodide staining based flow cytometry (reference value: 0%); assay type: functional
[16] = system: NAMALVA; assay: Induction of apoptosis in human NAMALWA cells assessed as necrotic cells at 1 uM after 48 hrs by Annexin V-FITC/propidium iodide staining based flow cytometry (reference value: 4.05%); assay type: functional
[17] = system: NAMALVA; assay: Induction of apoptosis in human NAMALWA cells assessed as necrotic cells at 5 uM after 48 hrs by Annexin V-FITC/propidium iodide staining based flow cytometry (reference value: 4.05%); assay type: functional
[18] = system: PBMC; assay: Cytotoxicity against human PBMC assessed as morphological changes at 5 to 20 uM after 24 hrs by acridine orange/ethidium bromide staining based phase contrast microscopic method; assay type: cell-based
In short: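 PBMC were isolated from a healthy adult 's venous blood (ACD anticoagulant) by Lymphoprep density separation, washed in PBS and seeded at 200,000–250,000 cells/well. Treated in RPMI-1640 with 10% FBS at 37 °C, 5% CO2, for 24 h, with five replicates per concentration. Morphology was checked by phase-contrast microscopy and AO/EB staining; live cells were counted manually in a counting chamber.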

[19] = system: NAMALVA; assay: Induction of apoptosis in human NAMALWA cells assessed as early apoptotic cells at 2 uM after 48 hrs by Annexin V-FITC/propidium iodide staining based flow cytometry (reference value: 0%); assay type: functional
[20] = system: NAMALVA; assay: Induction of apoptosis in human NAMALWA cells assessed as morphological changes at 5 uM by acridine orange/ethidium bromide staining based phase contrast microscopic assay; assay type: functional, cell-based

SMILES	IC50 [1] [µM]	IC50 [2] [µM]	IC50 [3] [µM]	IC50 [4] [µM]	IC50 [5] [µM]	IC50 [6] [µM]	Ratio IC50 [7]	Activity [8] [%]	Activity [9] [%]	Ratio IC50 [10]	Activity [11] [%]	Activity [12] [%]	Activity [13] [%]	inhibition [14]	Activity [15] [%]	Activity [16] [%]	Activity [17] [%]	Activity [18]	Activity [19] [%]	Activity [20]
C=CC(=O)Nc1cccc(Nc2nc(Nc3ccc(OCC(=O)NCC(=O)OC)cc3)ncc2Cl)c1	0.0065	18	0.496	20.9	> 0.1	16.9	–	–	–	–	–	–	–	–	–	–	–	–	–	–
C=CC(=O)Nc1cccc(Nc2nc(Nc3ccc(OCC(=O)N4CCCC4C(=O)OC)cc3)ncc2Cl)c1 (stereo not drawn)	0.0087	6.7	0.196	19.7	> 0.1	4.8	3	0.82	8.75	4	5.83	7.43	13.33	Dose-dependent effect	4.94	0.92	1.67	Non-Toxic	6.96	Active
C=CC(=O)Nc1cccc(Nc2nc(Nc3ccc(OCC(=O)NCC(=O)O)cc3)ncc2Cl)c1	0.0112	> 40	> 0.5	> 40	> 0.1	> 40	–	–	–	–	–	–	–	–	–	–	–	–	–	–
C=CC(=O)N1CCC[C@@H](n2nc(-c3ccc(Oc4ccccc4)cc3)c3c(N)ncnc32)C1 [IBRUTINIB]	–	–	–	–	–	19.6	–	–	4.06	–	–	–	5.75	–	–	–	0.73	–	–	Active
C=CC(=O)Nc1cccc(Nc2nc(Nc3ccc(OCC(=O)NC(C)C(=O)OC)cc3)ncc2Cl)c1 (stereo not drawn)	0.0087	25.2	> 0.5	40.8	> 0.1	29.3	–	–	–	–	–	–	–	–	–	–	–	–	–	–
